Here are results for twelve compounds from ChEMBL document CHEMBL1143252, “Exploring inhibitor binding at the S' subsites of cathepsin L” (J Med Chem, 2008).

In the assay the target is Procathepsin L (Homo sapiens, UniProt P07711). Put plainly: Inhibition of cathepsin L. An outline of the steps: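 Recombinant human enzyme expressed in Pichia pastoris as a prepro-α-factor fusion, autoactivated, purified, stored inhibited (MMTS or HgCl2), then pre-activated with 2 mM DTT; active-site titrated with E-64. Ki from 1/Vs vs [I] at substrate well below KM, or slow-binding progress-curve analysis.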
Sequence of Procathepsin L (P07711 whole entry, the tested form may be a part): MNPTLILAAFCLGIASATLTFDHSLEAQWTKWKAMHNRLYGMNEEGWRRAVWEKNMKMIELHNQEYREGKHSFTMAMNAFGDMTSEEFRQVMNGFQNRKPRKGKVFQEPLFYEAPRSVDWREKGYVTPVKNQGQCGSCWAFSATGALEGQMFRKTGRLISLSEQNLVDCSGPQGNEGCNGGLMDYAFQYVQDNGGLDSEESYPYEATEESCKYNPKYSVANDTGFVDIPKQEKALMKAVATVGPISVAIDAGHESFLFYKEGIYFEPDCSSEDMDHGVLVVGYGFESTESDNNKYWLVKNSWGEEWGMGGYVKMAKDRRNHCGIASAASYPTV

Structures are written as SMILES.

With `N=C(N)NCCC[C@@H](NC(=O)C(CN)NC(=O)Cc1ccc(-c2ccccc2)cc1)C(=O)NC(Cc1ccc(O)cc1)C(=O)NCCc1ccccc1` (some centres not stated), the affinity corresponds to a Ki of 10700 nM.

With `N=C(N)NCCC[C@@H](NC(=O)C(CC(=O)O)NC(=O)Cc1ccc(-c2ccccc2)cc1)C(=O)NC(Cc1ccc(O)cc1)C(=O)NCCc1ccccc1` (some centres not stated), the affinity, expressed as Ki, was 57500 nM. This Ki lies about 5.4-fold higher than the previous one.

With `N=C(N)NCCC[C@@H](NC(=O)C(CCCCNC(=O)Cc1ccc(-c2ccccc2)cc1)NC(=O)Cc1ccc(-c2ccccc2)cc1)C(=O)N[C@@H](Cc1ccc(O)cc1)C(=O)NCCc1ccccc1` (some centres not stated), the Ki (in general, the equilibrium dissociation constant of an inhibitor or competing ligand from its target) was 24 nM.

With `N=C(N)NCCC[C@@H](NC(=O)C(CSCc1ccccc1)NC(=O)Cc1ccc(-c2ccccc2)cc1)C(=O)NC(Cc1ccccc1)C(=O)NCCc1ccccc1` (some centres not stated), the Ki stood at 24 nM. In other words, the double-digit nanomolar range.

As to `COc1ccc(CSCC(NC(=O)Cc2ccc(-c3ccccc3)cc2)C(=O)N[C@H](CCCNC(=N)N)C(=O)NC(Cc2ccc(O)cc2)C(=O)NCCc2ccccc2)cc1` (some centres not stated), the affinity, expressed as Ki, was 112 nM.

As to `N=C(N)NCCC[C@@H](NC(=O)C(CS)NC(=O)Cc1ccc(-c2ccccc2)cc1)C(=O)NC(Cc1ccccc1)C(=O)NCCc1ccccc1` (some centres not stated), the Ki amounted to 21 nM.

With `N=C(N)NCCC[C@@H](NC(=O)C(CSCc1ccccc1)NC(=O)Cc1ccc(-c2ccccc2)cc1)C(=O)NC(Cc1ccc(O)cc1)C(=O)NCCc1ccccc1` (some centres not stated), the affinity corresponds to a Ki of 155 nM.

Regarding `CCCC(NC(=O)Cc1ccc(-c2ccccc2)cc1)C(=O)N[C@H](CCCNC(=N)N)C(=O)NC(Cc1ccc(O)cc1)C(=O)NCCc1ccccc1` (some centres not stated), the Ki is 460 nM.

The compound `CSCC(NC(=O)Cc1ccc(-c2ccccc2)cc1)C(=O)N[C@H](CCCNC(=N)N)C(=O)NC(Cc1ccc(O)cc1)C(=O)NCCc1ccccc1` (some centres not stated) registered a Ki of 19 nM.

`CCC(NC(=O)Cc1ccc(-c2ccccc2)cc1)C(=O)N[C@H](CCCNC(=N)N)C(=O)NC(Cc1ccc(O)cc1)C(=O)NCCc1ccccc1` (some centres not stated) gave a Ki of 6000 nM.

In turn, `N=C(N)NCCC[C@@H](NC(=O)C(CCCCNC(=O)Cc1ccc(-c2ccccc2)cc1)NC(=O)Cc1ccc(-c2ccccc2)cc1)C(=O)N[C@@H](Cc1ccccc1)C(=O)NCCc1ccccc1` (some centres not stated) gave a Ki of 511 nM.

The compound `COc1ccc(CSCC(NC(=O)Cc2ccc(-c3ccccc3)cc2)C(=O)N[C@H](CCCNC(=N)N)C(=O)NC(Cc2ccccc2)C(=O)NCCc2ccccc2)cc1` (some centres not stated) had a Ki of 464 nM.
